Shown are actives, neighbours in structure and some others; about 5.1% of the full set was active somewhere.
APP 5'UTR act: activates APP 5'UTR luciferase reporter. SH-SY5Y APP 5'UTR luciferase reporter, luminescence; zero percent = DMSO vehicle wells. activation, % at 2 µM. hit rate 1% among 190,000. AID 1276;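 active means activation above a set limit, based on mean plus 3 SD of controls, cut at about 140% in these data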
STAT3 activator: activators of IL-6 induced STAT3 signaling | U3A cells, IL-6 STAT3-luciferase reporter, luminescence; 100% = signal with IL-6 EC80 alone | activation (% of control), % at 5.6 µM | hit rate 0.91% among 190,000;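 active means activation above the screen-wide mean of compound activation plus 3 SD, cut at about 130% in these data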;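 further: 0% = background luminescence of wells with medium and substrate only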
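Detection: reporter luminescence signal / Assay system: STAT1-lacking human U3A cells, STAT3 luciferase reporter / Incubation: compound pre-incubation 1 h before IL-6, then 6 h stimulation at 37 °C / Control set: IL-6-only high control / Read-out: % activation relative to IL-6 control / Probe or stimulus: Interleukin-6, 33 ng/mL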
STAT1 act: STAT1 signaling activation; NIH 3T3 STAT1-luciferase reporter, IFN-gamma, luminescence; 100% = IFN-gamma alone, no compound; activation (% of control), % at 5.5 µM; hit rate 2.6% among 200,000;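 active means activation above the screen-wide mean activation plus 3 SD, cut at about 130% in these data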;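 further: raw ratio to IFN-gamma control signal so 100% means no change and 0% no light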
NF-kB neuron act: raises NF-kB expression in human neuronal cells; NF-kB reporter expression; hits give high values; fold change at 12.5 µM; hit rate 1.6% among 190,000; AID 1239; in the data active means fold change above about 3.3
STAT1 blocker: STAT1 signaling inhibition. NIH 3T3 STAT1-luciferase reporter, IFN-gamma, luminescence. inhibition, % at 5.5 µM. hit rate 0.35% among 200,000. AID 920;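 active means inhibition above a set limit, the mean inhibition across all tested compounds plus 3 SD, cut at about 34% in these data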;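 further: 0% = IFN-gamma with DMSO and 100% = IFN-gamma with 300 µM nifuroxazide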
STAT3 blocker: inhibitors of IL-6 induced STAT3 signaling; U3A cells, IL-6 STAT3-luciferase reporter, luminescence; host cell line lacks STAT1; hit rate 0.89% among 190,000; AID 862; inhibition, % at 5.5 µM;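 active means inhibition above the mean inhibition across all screened compounds plus 3 SD, cut at about 44% in these data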;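 further: 0% = DMSO only wells and 100% = 100 µM nifuroxazide control wells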
The depositor's hits bear a star.

For COc1cc(C(=O)OC2CC3CCC2(C)C3(C)C)ccc1OC(C)=O (stereo not given) the results were APP 5'UTR act 14.5, STAT1 act 100.5, NF-kB neuron act 1.43 and STAT1 blocker -1.8.
`O=C1c2ccccc2NC(c2ccccc2Cl)N1N=C1CCCCCC1` (stereo not given) gave APP 5'UTR act 43.9, STAT3 activator 103.8, STAT1 act 138.6*, NF-kB neuron act 1.7, STAT1 blocker -43.3 and STAT3 blocker -7.3.
For O=C(CC1Nc2ccccc2NC1=O)NCCc1ccccc1 (stereo not given) the results were APP 5'UTR act -0.2, STAT3 activator 101.5, STAT1 act 108.6, NF-kB neuron act 1.06, STAT1 blocker -9.4 and STAT3 blocker 2.5.
Screening Oc1c(C=NCc2ccccc2)sc2ccccc12 returned APP 5'UTR act 11.4, STAT3 activator 103.3, STAT1 act 142.9*, NF-kB neuron act 3.49*, STAT1 blocker -48.3 and STAT3 blocker -1.5.
Screening O=C(NCCc1cccs1)C1CC(c2ccc([N+](=O)[O-])cc2)=NO1 (stereo not given) returned APP 5'UTR act 62.3, STAT3 activator 115.2, STAT1 act 144.5*, NF-kB neuron act 2.26, STAT1 blocker -48.4 and STAT3 blocker -11.9.
Screening FC(F)(F)c1cc(-c2ccccc2)nc(N2CCCCCC2)n1 returned APP 5'UTR act 4.9, STAT3 activator 101.3, STAT1 act 96.9, NF-kB neuron act 0.94, STAT1 blocker 3.4 and STAT3 blocker 1.2.
`COc1ccc(N=CC2=C(O)c3ccccc3C2=O)c(OC)c1` gave APP 5'UTR act 176.5*, STAT3 activator 15.4, STAT1 act 32.9, NF-kB neuron act 1, STAT1 blocker 73.6* and STAT3 blocker 98.8*.
`O=C(NCc1ccco1)c1cc(-c2ccc(F)cc2)on1` gave APP 5'UTR act 45.3, STAT3 activator 103.2, STAT1 act 142.3*, NF-kB neuron act 2.81, STAT1 blocker -46.1 and STAT3 blocker -0.4.
COc1cccc(/C=N/N2CCN(c3ccccc3OC)CC2)c1 was read as APP 5'UTR act 32.0, STAT3 activator 87.7, STAT1 act 135.1*, NF-kB neuron act 1.94, STAT1 blocker -35.4 and STAT3 blocker 21.9.
For Cc1ccc(C(=O)OCC(=O)c2c[nH]c3ccccc23)cc1 the results were APP 5'UTR act 44.2, STAT3 activator 133.0*, STAT1 act 125.5, NF-kB neuron act 1.77, STAT1 blocker -28.9 and STAT3 blocker -33.6.
For C#Cc1ccc([C@@H]2C=C(C(=O)N3CCOCC3)O[C@H](OCC)[C@H]2CCCO)cc1 the results were APP 5'UTR act 3.6, STAT1 act 94.6, NF-kB neuron act 1.07 and STAT1 blocker 7.3.
For CN(C)S(=O)(=O)N1CCN(c2ccc([N+](=O)[O-])c(N3CCOCC3)c2)CC1 the results were APP 5'UTR act 6.0, STAT3 activator 135.7*, STAT1 act 99.6, NF-kB neuron act 1.18, STAT1 blocker -2.1 and STAT3 blocker -44.1.
Screening CCc1ccc(C(=O)Nc2cc3c(cc2Cl)OCCCO3)cc1 returned APP 5'UTR act 89.1, STAT3 activator 90.6, STAT1 act 149.6*, NF-kB neuron act 4.57*, STAT1 blocker -54.0 and STAT3 blocker 14.9.
For CCOc1ccc(S(=O)(=O)N(C)c2ccc(OCC(=O)Nc3nccs3)cc2)cc1 the results were APP 5'UTR act 9.6, STAT3 activator 103.2, STAT1 act 96.3, NF-kB neuron act 1.07, STAT1 blocker 2.9 and STAT3 blocker -2.6.
`C=CCc1ccc(OCCn2cccc2C=O)c(OC)c1` gave APP 5'UTR act 40.3, STAT3 activator 98.3, STAT1 act 147.4*, NF-kB neuron act 1.73, STAT1 blocker -52.7 and STAT3 blocker 13.2.
For Cc1nn(CC(=O)NCCCc2ccccc2)c(C)c1[N+](=O)[O-] the results were APP 5'UTR act 12.1, STAT3 activator 102.9, STAT1 act 95.0, NF-kB neuron act 1.25, STAT1 blocker 3.9 and STAT3 blocker 3.5.
For c1ccn(-c2ccc(-c3ccn[nH]3)cc2)c1 the results were APP 5'UTR act 86.8, STAT3 activator 92.0, STAT1 act 142.7*, NF-kB neuron act 2.72, STAT1 blocker -47.3 and STAT3 blocker 11.3.
For O=C(COC(=O)c1ccccc1Br)Nc1cc(S(=O)(=O)N2CCOCC2)ccc1N1CCCC1 the results were APP 5'UTR act -11.2, STAT3 activator 109.2, STAT1 act 87.2, NF-kB neuron act 1.39, STAT1 blocker 13.1 and STAT3 blocker -8.7.
Screening O=C(NCCCl)Nc1cccc(Br)c1 returned APP 5'UTR act 4.5, STAT3 activator 89.7, STAT1 act 102.0, NF-kB neuron act 1.28, STAT1 blocker -3.6 and STAT3 blocker 16.1.
Screening CC(=O)C1=C(NC(=O)c2ccc(F)cc2)CC2C1C2(C)C (stereo not given) returned APP 5'UTR act 10.4, STAT3 activator 90.8, STAT1 act 94.5, NF-kB neuron act 1.2, STAT1 blocker 6.1 and STAT3 blocker 14.9.
For Cc1nn(CCOc2ccccc2)c(=O)n1-c1c(F)cccc1F the results were APP 5'UTR act 61.9, STAT3 activator 110.6, STAT1 act 140.1*, NF-kB neuron act 2.35, STAT1 blocker -44.5 and STAT3 blocker -7.0.
CC(=O)c1c(C)[nH]c(C(=O)Nc2ccc(C)c(C)c2)c1C was read as STAT3 activator 79.9, STAT1 act 138.3*, NF-kB neuron act 3.77*, STAT1 blocker -41.5 and STAT3 blocker 29.3.
For COc1ccc2sc(NC(=O)c3ccco3)nc2c1 the results were APP 5'UTR act 130.8, STAT3 activator 34.2, STAT1 act 65.8, NF-kB neuron act 2.49, STAT1 blocker 37.7* and STAT3 blocker 83.8*.
COc1ccc(-n2ncc3c(NCc4ccccn4)ncnc32)cc1 was read as APP 5'UTR act 63.8, STAT3 activator 99.0, STAT1 act 112.4, NF-kB neuron act 1.05, STAT1 blocker -14.6 and STAT3 blocker 7.5.
For O=C(CSc1nnc(-c2cccc(Cl)c2)o1)Nc1ccc2c(c1)OCCO2 the results were APP 5'UTR act 159.4*, STAT3 activator 96.5, STAT1 act 107.3, NF-kB neuron act 1.79, STAT1 blocker -9.5 and STAT3 blocker 7.3.
Screening Cc1nn(C)cc1C(=O)Nc1cc(Oc2ccc(Cl)cc2)cc([N+](=O)[O-])c1 returned APP 5'UTR act -2.4, STAT3 activator 106.4, STAT1 act 95.1, NF-kB neuron act 1, STAT1 blocker 5.3 and STAT3 blocker -9.5.
For Clc1ccc(Cn2ncc3c(NCc4ccco4)ncnc32)c(Cl)c1 the results were APP 5'UTR act -9.0, STAT3 activator 96.5, STAT1 act 106.7, NF-kB neuron act 0.79, STAT1 blocker -7.4 and STAT3 blocker 6.8.
`O=C(Nc1cccc([N+](=O)[O-])c1)c1ccc(-c2ccccc2)cc1` gave APP 5'UTR act 29.1, STAT3 activator 89.0, STAT1 act 100.6, NF-kB neuron act 1, STAT1 blocker -0.7 and STAT3 blocker 12.7.

Screens: PubChem, several laboratories
